Series [1] deals with T1, Cocaine esterase (Homo sapiens, UniProt O00748).
T1 sequence (O00748 whole entry): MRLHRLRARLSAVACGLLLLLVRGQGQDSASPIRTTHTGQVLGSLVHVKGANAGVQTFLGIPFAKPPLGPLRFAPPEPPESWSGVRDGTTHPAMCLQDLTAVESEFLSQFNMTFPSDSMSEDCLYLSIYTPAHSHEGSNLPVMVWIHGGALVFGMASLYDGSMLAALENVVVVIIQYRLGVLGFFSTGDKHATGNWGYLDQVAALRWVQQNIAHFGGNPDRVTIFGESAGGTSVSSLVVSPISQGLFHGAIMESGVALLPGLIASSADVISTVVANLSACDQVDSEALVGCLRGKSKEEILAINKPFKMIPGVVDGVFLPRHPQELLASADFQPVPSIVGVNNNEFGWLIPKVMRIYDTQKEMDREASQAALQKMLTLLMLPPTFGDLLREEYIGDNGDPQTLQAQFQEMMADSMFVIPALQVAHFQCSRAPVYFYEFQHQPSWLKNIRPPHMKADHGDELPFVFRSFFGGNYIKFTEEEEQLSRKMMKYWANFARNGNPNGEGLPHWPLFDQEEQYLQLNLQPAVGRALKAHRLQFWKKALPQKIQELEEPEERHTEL
Put plainly: Metabolic stability of the compound in human intestinal microsomes assessed as carboxylesterase-2-mediated hydrolysis by measuring intrinsic clearance at 1 uM in absence of NADPH. The class given is ADME, Intestine. In outline:
(§1)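 Pooled mixed-gender human liver (N = 50) or intestinal (N = 6) microsomes at 0.5 or 0.76 mg/mL final, in 100 mM potassium phosphate pH 7.4, prewarmed 5 min at 37 °C. Substrate 1 µM, n = 2, final DMSO 0.025% and acetonitrile 0.98%. Aliquots taken over 0–60 min into acetonitrile with terfenadine internal standard. Parent loss by LC–MS/MS. CLint = 0.693·(mL incubation)/(t1/2·protein concentration).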

The target of series [2] is T2, Liver carboxylesterase 1 (Homo sapiens, UniProt P23141).
T2 sequence (P23141 whole entry): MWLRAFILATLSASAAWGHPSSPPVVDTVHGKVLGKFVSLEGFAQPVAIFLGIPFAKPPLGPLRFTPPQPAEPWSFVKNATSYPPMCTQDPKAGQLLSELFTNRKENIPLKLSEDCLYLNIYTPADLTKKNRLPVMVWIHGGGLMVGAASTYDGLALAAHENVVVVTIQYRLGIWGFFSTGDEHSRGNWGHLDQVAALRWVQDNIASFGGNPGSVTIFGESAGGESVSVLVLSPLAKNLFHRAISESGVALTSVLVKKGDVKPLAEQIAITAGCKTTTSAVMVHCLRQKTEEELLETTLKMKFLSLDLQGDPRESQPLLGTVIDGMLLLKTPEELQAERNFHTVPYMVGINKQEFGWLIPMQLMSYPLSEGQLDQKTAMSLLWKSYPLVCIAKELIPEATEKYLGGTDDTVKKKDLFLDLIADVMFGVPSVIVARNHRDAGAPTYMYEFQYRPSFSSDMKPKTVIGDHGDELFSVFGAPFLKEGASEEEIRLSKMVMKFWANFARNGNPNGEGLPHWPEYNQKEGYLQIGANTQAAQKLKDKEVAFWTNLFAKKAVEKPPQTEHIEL
Put plainly: Metabolic stability of the compound in human liver microsomes assessed as carboxylesterase-1-mediated hydrolysis by measuring intrinsic clearance at 1 uM in absence of NADPH. The format is ADME. In a few lines: as §1
For orientation: Liver microsomes are a subcellular fraction often used to study metabolism.

Series [3] has as its target T1, Cocaine esterase. Put plainly: (§2) Metabolic stability of the compound in human intestinal microsomes assessed as carboxylesterase-2-mediated hydrolysis by measuring half life in absence of NADPH. The format is ADME, Intestine. The following applies: microsomes. In outline:
as §1

The target in series [4] is T2, Liver carboxylesterase 1. Briefly: (§3) Metabolic stability of the compound in human liver microsomes assessed as carboxylesterase-1-mediated hydrolysis by measuring half life in absence of NADPH. The format is ADME. To be noted: microsomes. In outline:
as §1

Series [5] concerns the target T1, Cocaine esterase. Briefly: Metabolic stability of the compound assessed as recombinant carboxylesterase-2 (unknown origin)-mediated hydrolysis after 60 mins. To be noted: 1 h. The format is ADME. In a few lines:
(§4)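 Metabolite identification. Substrate at 10 µM final (DMSO stock diluted in acetonitrile) incubated 1 h at 37 °C, pH 7.4, n = 1, with one of: recombinant CE-1 bactosomes, recombinant CE-2 bactosomes, control E. coli cytosol, or human liver or intestinal microsomes. Quench in acetonitrile, centrifuge, dry supernatant under nitrogen, reconstitute in mobile phase. Metabolite formation read by LC–MS/MS.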

Series [6] concerns the target T2, Liver carboxylesterase 1. Briefly: Metabolic stability of the compound assessed as recombinant carboxylesterase-1 (unknown origin)-mediated hydrolysis after 60 mins. The format is ADME. The following applies: 1 h. In outline: as §4
For the next series, the target named is T3, carboxylesterase-2 (Homo sapiens, UniProt O00748).
T3 sequence (O00748 whole entry): T1 sequence (O00748 whole entry)
The description is as §2. The class given is ADME, Intestine. To be noted: intestinal microsomes. In a few lines:
as §1

The target of a further series is T4, carboxylesterase-1 (Homo sapiens, UniProt P23141).
T4 sequence (P23141 whole entry): T2 sequence (P23141 whole entry)
The description is as §3. The class given is ADME. To be noted: liver microsomes. In a few lines: as §1

By half-life is commonly meant the time needed for the level to fall by half in the phase considered.

SMILES strings stand for the structures.

Regarding `COC(=O)NCCCC(C)C(=O)Oc1ccc(Oc2ccc(CN(Cc3ccccc3)c3cccc(NS(C)(=O)=O)c3C)cc2)cc1` (centres undefined), on Cocaine esterase [1], the CL was 2600 µL/min/mg. Further, the CLint on Liver carboxylesterase 1 [2] came to 1000 µL/min/mg. Moreover, the t1/2 is 0.53 min on Cocaine esterase [3] and 1.3 min at Liver carboxylesterase 1 [4].

As to `C#CCC(CCCNC(=O)OC)C(=O)Oc1ccc(Oc2ccc(CN(Cc3ccccc3)c3cccc(NS(C)(=O)=O)c3C)cc2)cc1` (centres undefined), the CL on Cocaine esterase [1] came to 1700 µL/min/mg. Further, the CLint at Liver carboxylesterase 1 [2] worked out at 550 µL/min/mg. Also, the t1/2 turned out to be 0.84 min at Cocaine esterase [3] and 2.5 min at Liver carboxylesterase 1 [4].

Consider `COC(=O)NCCCC(C)(C)C(=O)Oc1ccc(Oc2ccc(CN(Cc3ccccc3)c3cccc(NS(C)(=O)=O)c3C)cc2)cc1`, for which the CL on Cocaine esterase [1] came out at 1000 µL/min/mg. The CLint on Liver carboxylesterase 1 [2] was 240 µL/min/mg. Moreover, the t1/2 on Cocaine esterase [3] is on record as 1.4 min; at Liver carboxylesterase 1 [4] it was 5.7 min.

As to `COC(=O)NCCCC(Cc1cn(Cc2ccccc2)nn1)C(=O)Oc1ccc(Oc2ccc(CN(Cc3ccccc3)c3cccc(NS(C)(=O)=O)c3C)cc2)cc1` (centres undefined), the results for the Stability result on Cocaine esterase [5] and at Liver carboxylesterase 1 [6] were “Unstable” and “Stable”, respectively. The CL at Cocaine esterase [1] is 480 µL/min/mg. The CLint at Liver carboxylesterase 1 [2] stood at 140 µL/min/mg. Besides, the t1/2 at Cocaine esterase [3] was found to be 1.9 min; at Liver carboxylesterase 1 [4], 6.7 min.

Turning to `COC(=O)NCCCC(CC(C)C)C(=O)Oc1ccc(Oc2ccc(CN(Cc3ccccc3)c3cccc(NS(C)(=O)=O)c3C)cc2)cc1` (centres undefined), the CL at Cocaine esterase [1] turned out to be 220 µL/min/mg. At Liver carboxylesterase 1 [2], the CLint stood at 82 µL/min/mg. Moreover, the half-life on carboxylesterase-2 came to 6.3 min; on carboxylesterase-1, 17 min.

Consider `COC(=O)NCCCC(Cc1ccccc1)C(=O)Oc1ccc(Oc2ccc(CN(Cc3ccccc3)c3cccc(NS(C)(=O)=O)c3C)cc2)cc1` (centres undefined), for which the CL on Cocaine esterase [1] worked out at 140 µL/min/mg. Also, the CLint at Liver carboxylesterase 1 [2] was determined as 73 µL/min/mg. Moreover, the t1/2 at Cocaine esterase [3] was 9.9 min; at Liver carboxylesterase 1 [4], 19 min.

In the case of `COC(=O)NCCCC(C)(Cc1ccccc1)C(=O)Oc1ccc(Oc2ccc(CN(Cc3ccccc3)c3cccc(NS(C)(=O)=O)c3C)cc2)cc1` (centres undefined), the Stability result is “Unstable” on Cocaine esterase [5] and “Stable” on Liver carboxylesterase 1 [6]. Moreover, at Cocaine esterase [1], the CL came out at 43 µL/min/mg. For the same molecule, the CLint on Liver carboxylesterase 1 [2] was found to be 19 µL/min/mg. In addition, the t1/2 came out at 32 min at Cocaine esterase [3] and 73 min on Liver carboxylesterase 1 [4].

As for `C#CCC(CCCNC(=O)OC)C(=O)OCCOc1ccc(Oc2ccc(CN(Cc3ccccc3)c3cccc(NS(C)(=O)=O)c3C)cc2)cc1` (centres undefined), the Stability result on Cocaine esterase [5] was “Unstable”; on Liver carboxylesterase 1 [6], “Stable”. The CL at Cocaine esterase [1] is 1900 µL/min/mg. Besides, the CLint on Liver carboxylesterase 1 [2] was 770 µL/min/mg. In addition, the t1/2 came to 0.73 min at Cocaine esterase [3] and 1.8 min at Liver carboxylesterase 1 [4].

Regarding `COC(=O)NCCCC(Cc1cn(Cc2ccccc2)nn1)C(=O)OCCOc1ccc(Oc2ccc(CN(Cc3ccccc3)c3cccc(NS(C)(=O)=O)c3C)cc2)cc1` (centres undefined), the Stability entry on Cocaine esterase [5] is given as “Unstable”; on Liver carboxylesterase 1 [6], “Stable”. The CL at Cocaine esterase [1] was found to be 240 µL/min/mg. Besides, the CLint at Liver carboxylesterase 1 [2] worked out at 170 µL/min/mg. Besides, the figures for the t1/2 at Cocaine esterase [3] and at Liver carboxylesterase 1 [4] were 3.8 min and 5.3 min, respectively.
